These results are taken from PubChem BioAssay AID504383 (The Scripps Research Institute Molecular Screening Center, 2011).

About 1,200 (48%) of roughly 2,500 compounds were called active. So high a share suggests a set chosen from earlier hits. This is one part of the list. A number with no mark means an inactive call.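 The calls were made as follows: active = mean activation above the low control average plus 3 SD, as set in the primary screen (cut at about 12% in these data); inactive = the rest.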

For this experiment, the target named is Troponin I, cardiac muscle (Homo sapiens) + Troponin T, cardiac muscle (Homo sapiens) + Troponin C, slow skeletal and cardiac muscles (Homo sapiens) (UniProt P19429+P45379+P63316). As to the kind of experiment: cardiac RTF calcium sensitivity activators, confirmation, biochemical, IANBD-TnC fluorescence, triplicate (AID 504383).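 Also: 0% = DMSO at 0.472 mM calcium and 100% = DMSO at 2.9 mM calcium.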 The conditions noted are these: IANBD-labeled cardiac RTF, Ca2+ sensitivity fluorescence; at 7.2 µM; active compounds read high; scaled from EC20 to saturating calcium; tested at EC20 calcium, 0.472 mM. In outline: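 Assay system: labelled regulated thin filament protein complex; schedule: 15 min compound incubation with filaments at 25 °C; benchmarks: low control EC20 calcium, high control EC100 calcium; reagent: Ca2+ 0.472 mM, EC20 level; doses: one dose, 7.2 µM nominal; evaluation: fluorescence gain scaled between EC20 and EC100 calcium controls; signal: filament fluorescence intensity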
On to `COc1ccc(-n2c(O)c(/C=N/NS(=O)(=O)c3ccc(C)cc3)c3ccccc3c2=O)cc1OC`, for which the activation was 46% (active).

Regarding `CCNC(=S)N/N=C/c1sc(N2CCCCC2)nc1-c1cccs1`, the activation was 1.11%.

For `N=C1c2ccccc2CN1c1ccc(S(=O)(=O)N2CCCCC2)cc1`, the activation is 49.2% (active).

As to `O=C1S/C(=C\c2ccc(N3CCOCC3)o2)C(=O)N1Cc1ccc(F)cc1`, the activation is 3.92%.

In the case of `COc1ccccc1C1=NOC(Cn2c(=O)c3c(ncn3C)n(C)c2=O)C1` (stereo unspecified), the activation is 7.68%.

For the compound `Cc1ccc(C2C(C#N)=C(N)SC(N)=C2C#N)cc1`, the activation was 9.26%.

As for `Cc1ccc2c(C(=O)CN3CCC(C(N)=O)CC3)c(C)[nH]c2c1`, the activation is 16.3% (active).

In the case of `CC(C)CNC(=S)NC(=O)c1ccccc1Cl`, the activation is 106% (active).

For the compound `O=C(N/N=C/c1cc([N+](=O)[O-])ccc1N1CCNCC1)c1ccc([N+](=O)[O-])cc1`, the activation is 19% (active).

In the case of `O=C(Nc1ccccc1-c1ccccc1)c1ccc(Cl)c([N+](=O)[O-])c1`, the activation was 48.5% (active).

For the compound `CN(C)CCOc1ccccc1C(C)(C)C`, the activation is 4.26%.

As to `CCc1ccc2c(c1)C(NC(C)=O)C(=O)N2CC` (stereo unspecified), the activation was 6.29%.

For the compound `c1ccc(Cn2c(-c3ccccc3)nc3nc4ccccc4nc32)cc1`, the activation was 32.2% (active).

As to `COc1ccc(-n2c(O)c(/C=N/NS(=O)(=O)c3ccc(C)c([N+](=O)[O-])c3)c3ccccc3c2=O)cc1OC`, the activation was 3.31%.

For the compound `COc1ccc(N2C(N)=NC(N)=NC2(C)C)cc1`, the activation was 1.33%.

With `COC(C(=O)Nc1c(F)cccc1F)c1ccccc1` (stereo unspecified), the activation is 13.6% (active).

`CCC1SC(=Nc2cccc(C)c2)NC1=O` (stereo unspecified): the activation was 143% (active).

Regarding `O=C1CC(c2ccccc2)=NN1c1ccc([N+](=O)[O-])cc1`, the activation was 10.7%.

For `CCn1c(SCC(=O)NNC(=O)c2ccco2)nnc1-c1ccco1`, the activation is -0.46%.

In the case of `Cc1nc(NC(=O)c2ccccc2[N+](=O)[O-])sc1C(=O)N(C)C`, the activation was 11.2%.

Regarding `Cc1ccc(CN2CCN(Cc3ccc(-n4cccn4)cc3C)CC2CCO)cc1` (stereo unspecified), the activation is 108% (active).

Consider `CCCN(CCC)C(=O)C1c2ccccc2Oc2ccccc21`, for which the activation was 16.6% (active).

In the case of `CCN(CC)c1ccc(/C=C(/C#N)c2nc3ccccc3[nH]2)c(OC(C)C)c1`, the activation is 127% (active).

Turning to `CCc1ccc(C(=O)NNC(=O)c2cccc(N3C(=O)CCC3=O)c2)cc1`, the activation is 34.6% (active).

With `CN(C)c1ccc(N=Cc2nc(-c3ccccc3)oc2O)cc1`, the activation is 37.2% (active).

With `Cc1ccc(-c2nn(-c3ccccc3)cc2/C=C2\SC(=S)N(CCCCCC(=O)O)C2=O)o1`, the activation was 23.1% (active).

On to `CC1C/C(=C/c2cccn2C)C(=O)/C(=C/c2cccn2C)C1` (stereo unspecified), for which the activation is 11.4%.

Take `CCCCN(C(=O)c1ccc([N+](=O)[O-])o1)c1c(N)n(CCCC)c(=O)[nH]c1=O`: the activation was 5.49%.

`Cc1ccc(Cl)c(NC(=O)CN(C)CC(=O)Nc2ccc(F)c(F)c2F)c1Cl`: the activation was 2.04%.

Regarding `Cc1ccc(-n2c(C)n[nH]c2=S)cc1`, the activation was 6.67%.

Consider `COc1ccccc1N1CCN(c2ccc([N+](=O)[O-])cc2Cl)CC1`, for which the activation is 90.7% (active).

`CCn1cc(/C=C/C(=O)Nc2c(C)nn(Cc3ccccc3C)c2C)cn1`: the activation was 7.35%.

On to `CN(Cc1ccccc1)C(=O)c1ccc(NC(=O)Cc2ccc(NC(=O)C3CCCN(S(=O)(=O)c4cccc([N+](=O)[O-])c4)C3)cc2)cc1` (stereo unspecified), for which the activation was 6.95%.

Regarding `CCC(c1nnnn1C1CCCCC1)N1CCN(C(=O)c2ccco2)CC1` (stereo unspecified), the activation was 23.4% (active).

As for `Nc1cccc2c1C(=O)N(c1ccccc1)C2=O`, the activation was 7.13%.

On to `Cc1cc(C)nc(NC(=O)c2ccc(Cl)c(Cl)c2)n1`, for which the activation was 12.3% (active).

Take `CCC12OC(=N)C(C#N)(C1C)C(C#N)(C#N)C(c1ccccc1)O2` (stereo unspecified): the activation was 2.9%.

In the case of `O=[N+]([O-])c1ccc(N/N=C/c2ccc(OCc3cccc4ccccc34)cc2)nc1`, the activation is 8.03%.

Regarding `O=C1NC(c2ccco2)Nc2sc3c(c21)CCN(Cc1ccccc1)C3` (stereo unspecified), the activation is 11.7% (active).

For `N#CC1=C(N)OC2=C(CC/C2=C\c2ccccc2)C1c1ccccc1` (stereo unspecified), the activation is 36.3% (active).

As for `CCCCNc1c2c3c(cccc3n(C)c1=O)C(=O)c1ccccc1-2`, the activation is 2.63%.

For the compound `Cc1ccc(CSc2nnc(SCC(=O)N/N=C/c3ccccc3OCC(=O)O)s2)cc1`, the activation was 15.5% (active).

`COc1ccc(-n2c(C)cc(/C=C3\SC(=S)NC3=O)c2C)cc1`: the activation is 8.15%.

For `N#C/C(=C\c1ccc(O)c(O)c1)C(=O)NCCCc1ccccc1`, the activation was 4.22%.

With `O=C(COC(=O)C1CCC(=O)N1)Nc1ccc(Oc2ccccc2)cc1` (stereo unspecified), the activation was 5.98%.

As for `COc1ccc2nc(C)cc(NCc3ccc(F)cc3)c2c1`, the activation was 10.7%.

As for `CC1CC(C)CN(C(=O)Cn2c(-c3nonc3N)nc3ccccc32)C1` (stereo unspecified), the activation is 4.8%.

Turning to `COc1cc(/C=N\NC(=O)CC(=O)NCCc2ccccc2)ccc1O`, the activation was 7.55%.

For `Cc1ccc[n+](-c2nc([O-])sc2C=O)c1`, the activation was 64.2% (active).

Take `COc1ccc(-c2nc(/C=C3\C(C)=Nc4ccccc43)c(O)o2)cc1`: the activation is 12.1% (active).

As to `Cn1c(=O)c(NC2CCCCC2)c2c3c(cccc31)C(=O)c1ccccc1-2`, the activation is 9.43%.

On to `Cc1nnc(NC(=O)CSc2ncnc3c2cnn3-c2ccccc2C)s1`, for which the activation is 14% (active).

In the case of `Cc1ccc(C)c(C2=NNC(=O)CC2)c1`, the activation was 2.35%.

For the compound `Oc1ccc(-c2c(C3=CCCCC3)sc3ccccc23)cc1`, the activation was 125% (active).

`COC(=O)C1CSc2[nH]c(=O)sc2C1c1ccccc1` (stereo unspecified): the activation is 8.86%.

As for `NC(N)=NCc1cccc(I)c1`, the activation is 7.58%.

On to `O=C1S/C(=C/c2ccc(N3CCOCC3)o2)C(=O)N1Cc1c(F)cccc1Cl`, for which the activation was 17.9% (active).

For `CCN1C(=O)/C(=C/C=C2/SCCN2C)SC1=S`, the activation was 42.9% (active).

For `COc1cc(OC)cc(C(=O)NCC(=O)OC2CCOC2=O)c1` (stereo unspecified), the activation is 17.4% (active).

As for `COc1ccc(/C=C2/SC(c3ccc(C)cc3)=NC2=O)cc1OC`, the activation is 34.6% (active).

With `COC(=O)c1cc(NC(=O)c2ccccc2)c(=O)oc1C/C=N\OCc1ccc(Cl)cc1Cl`, the activation is 3.6%.
